# Source: PubChem (several laboratories)
# The entries come from a sample that favours hits as a whole.
# Xi reactivation – reactivates the inactive X chromosome in mouse fibroblasts; XiGFP mouse fibroblasts, % GFP-positive cells imaging, 3 d; cells co-treated with 5-aza-dC sensitizer; scaled so ellipticine positive control = 100%; activation, % at 7.58 µM; 0.055% of 360,000 active;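 active means mean normalized replicate activation at least 10% and every replicate at or above 10%; inconclusive means only one of the two criteria met; inactive means mean below 10% and not all replicates reach 10%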;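 further: 0% = median of on-plate neutral control wells and 100% = ellipticine 6 µM median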
#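 System: 68-5-11 XiGFP fibroblast line; Timing: 3 days compound exposure; Compound dosing: one concentration, pinned; Benchmarks: positive control ellipticine, 6 µM final; Buffer or medium: DMEM containing 5-aza-dC.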
# Myeloid diff 2 – promotes myeloid progenitor differentiation | 1% of 360,000 active | ER-HoxA9 myeloid progenitors, lysozyme-GFP differentiation, flow cytometry | calls only at 10 µM;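 active means normalized GFP-positive differentiation at or above the plate's own cutoff, the solvent-only control mean plus 3 SD; inconclusive means no clear call, values can overlap the other calls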;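 further: cells exposed to compound for four days before flow analysis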
# ABCB6 inh 2 – inhibitors of human ABC transporter ABCB6; Q9NP58; K562-ABCB6 porphyrin accumulation, flow cytometry, 1 h; active compounds read low; 0.19% of 360,000 active; AID 602162; fluorescence ratio to DMSO, % at 10 µM;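 active means fluorescence ratio to DMSO below 75%, the collection mean minus 3 SD; inconclusive means too few cells collected in the well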;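 further: signal is porphyrin accumulated inside mitochondria; 100% equals median channel fluorescence of DMSO control wells; lower ratio means ABCB6 inhibition with less porphyrin fluorescence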
# Target sequence (Q9NP58 whole entry, looked up): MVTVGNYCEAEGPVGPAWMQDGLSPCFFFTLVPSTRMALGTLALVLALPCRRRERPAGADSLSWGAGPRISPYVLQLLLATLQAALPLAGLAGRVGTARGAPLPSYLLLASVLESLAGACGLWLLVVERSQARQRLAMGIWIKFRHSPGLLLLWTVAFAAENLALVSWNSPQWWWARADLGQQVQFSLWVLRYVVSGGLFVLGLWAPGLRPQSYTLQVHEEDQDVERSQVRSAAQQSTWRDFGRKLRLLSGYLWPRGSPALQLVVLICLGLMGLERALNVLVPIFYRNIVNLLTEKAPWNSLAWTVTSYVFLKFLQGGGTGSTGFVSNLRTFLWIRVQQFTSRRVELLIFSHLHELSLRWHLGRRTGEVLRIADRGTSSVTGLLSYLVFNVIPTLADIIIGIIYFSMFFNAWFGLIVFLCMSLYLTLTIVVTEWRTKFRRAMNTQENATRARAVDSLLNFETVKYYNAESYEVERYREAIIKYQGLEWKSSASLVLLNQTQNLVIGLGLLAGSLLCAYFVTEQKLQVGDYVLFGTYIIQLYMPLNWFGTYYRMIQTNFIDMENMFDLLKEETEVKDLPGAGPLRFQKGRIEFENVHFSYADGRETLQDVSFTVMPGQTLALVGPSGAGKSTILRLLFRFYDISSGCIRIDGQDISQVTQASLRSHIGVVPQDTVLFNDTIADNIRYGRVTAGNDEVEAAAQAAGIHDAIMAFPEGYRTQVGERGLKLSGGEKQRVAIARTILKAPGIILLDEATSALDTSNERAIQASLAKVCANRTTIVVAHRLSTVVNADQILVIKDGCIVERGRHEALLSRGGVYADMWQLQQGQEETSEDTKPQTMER
# Myeloid diff – compounds promoting myeloid differentiation; AID 651706; shares compounds with Myeloid diff 2; ER-HoxA9 myeloid progenitors, GFP/Mac1 double-positive flow; calls only; 2% of 2,300 active;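 active means share of green or green-and-red cells above 9 and 9% in run 1 or 4 and 3% in run 2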
# GFP autofluor – compound fluorescence in myeloid differentiation counter-screen; shares compounds with Myeloid diff 2; ER-HoxA9 myeloid progenitors, no estrogen, GFP autofluorescence flow cytometry; vehicle wells 0%, positive control 100%; fluorescence response, % (no concentration beside the values); 7.4% of 2,300 active;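 active means over 5% cells positive for green fluorescent reporter, or over 2% positive for both it and APC stain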;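 further: range taken on the double positive population between DMSO and positive control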
# An asterisk follows results filed as active; i = inactive; ? = inconclusive; . = no result given; + = active, no number; ! = not confirmed by another sample.
SMILES,Xi reactivation,Myeloid diff 2,ABCB6 inh 2,Myeloid diff,GFP autofluor
COc1ccc(S(=O)(=O)N(C)C[C@@H]2OCCCC[C@H](C)Oc3ccc(NC(=O)CCC(F)(F)F)cc3C(=O)N([C@@H](C)CO)C[C@@H]2C)cc1,0,.,.,.,.
CC(C)[C@@H]1COCc2cn(nn2)CC[C@H](Cc2ccc(-c3ccccc3)cc2)C(=O)N1,0,.,.,.,.
COC(=O)c1ccc(/C=C2\SC(=S)N(CCCC(=O)N3CCOCC3)C2=O)cc1,0,i,103,.,.
O=C(Cc1c[nH]c2ccccc12)N1CCN(S(=O)(=O)c2ccc(Cl)cc2)CC1,0,i,101,.,.
Cc1ccc2c(c1)CCCN2CC(=O)N(C)c1c(N)n(Cc2ccccc2)c(=O)[nH]c1=O,0,i,103,i,2
COc1ccc(-c2nnc(SCC(=O)Nc3cc(C)on3)n2C)cc1OC,.,+,94,i,0
NS(=O)(=O)c1ccc(NC(=O)CN2CCCc3ccccc32)cc1,0,+,99,i,0
CCCNC(=O)N1CC2(C1)[C@H](c1ccccc1)[C@@H](CO)N2Cc1ccccc1,0,.,.,.,.
CC(C)[C@@H]1C(=O)N[C@@H](c2ccccc2)CC=CC[C@H](C)Oc2ccccc2C(=O)N1C (mixture of isomers),0,.,.,.,.
Cc1c(N=C/C=C2\N(C)c3ccccc3C2(C)C)c(=O)n(-c2ccccc2)n1C,.,i,105,.,.
COc1ccccc1CCn1cnc(-c2ccc(OC)c(OC)c2)c1C(C)C,0,i,96,i,0
COc1cc(S(=O)(=O)NC2CCCCC2)ccc1F,.,i,108,.,.
COc1ccccc1NC(=S)NC1CCC(CC2CCC(NC(=S)Nc3ccccc3OC)CC2)CC1 (stereo not given),0,+,97,i,0
CC(=O)NCCCc1nc2ccccc2n1Cc1ccccc1F,0,i,99,.,.
C[C@@H]1CN([C@@H](C)CO)C(=O)CCCn2nncc2CO[C@H]1CN(C)S(=O)(=O)c1ccc2ccccc2c1,0,i,94,i,0
COc1ccc(Oc2nc(SC)nc3ccsc23)cc1,.,i,101,.,.
Cc1c(Cl)cccc1N=Cc1ccc([N+](=O)[O-])s1,.,i,114,i,0
CC1Nc2ncnc(N3CCc4ccccc4C3)c2N(Cc2ccc(Br)cc2)C1=O (stereo not given),0,+!,100,i,0
O=C1CS(=O)(=O)N(Cc2cccc(F)c2)c2ccc(Br)cc21,0,i,113,.,.
O=C(c1cnc2c(c1)COc1ccc(Cl)cc1-2)c1ccccc1O,.,i,93,.,.
CN1CCN(S(=O)(=O)c2cccs2)CC1,0,i,100,.,.
C[C@@H]1CCCCO[C@H](CN(C)C(=O)CCCN(C)C)[C@H](C)CN([C@H](C)CO)C(=O)c2cc(NS(C)(=O)=O)ccc2O1,-1,.,.,.,.
C[C@@H]1CN([C@H](C)CO)C(=O)c2ccccc2-c2ccccc2CO[C@@H]1CN(C)Cc1ccc(C(F)(F)F)cc1,1,.,.,.,.
CO[C@H]1CN(C)C(=O)c2ccc(NC(=O)CC(F)(F)F)cc2OC[C@@H](C)N(CC2CC2)C[C@@H]1C,0,.,.,.,.
C[C@@H]1CN([C@@H](C)CO)C(=O)c2cc(C#C[C@@H](C)O)cnc2O[C@@H]1CN(C)Cc1cccc(F)c1,2,.,.,.,.
SMILES,Xi reactivation,Myeloid diff 2,ABCB6 inh 2,Myeloid diff,GFP autofluor
CC(OC(=O)c1ccc(NC(=O)CC#N)cc1)C(=O)NC(c1ccccc1)c1ccccc1 (stereo not given),0,i,102,i,1
C/C=C/c1cnc2c(c1)C(=O)N([C@H](C)CO)C[C@H](C)[C@H](CN(C)Cc1ccncc1)O2,0,.,.,.,.
O=C(NCC1CC1)[C@@H]1[C@@H](CO)[C@@H]2Cn3c(cccc3=O)[C@H]1N2C(=O)c1cccnc1,0,.,.,.,.
CCCNC(=O)N1CC2(CN(Cc3nccs3)C2)c2c([nH]c3cc(OC)ccc23)[C@H]1CO,0,.,.,.,.
COc1ccc(N=C2S/C(=C\c3ccc(OC(C)C(=O)O)c(OC)c3)C(=O)N2CCc2c[nH]c3ccccc23)cc1 (stereo not given),0,i,94,.,.
CCNC(=O)c1cccc(NC(=O)CN2C(=O)NC3(CCCCC3)C2=O)c1,0,i,100,.,.
N#CCCN1CCN(S(=O)(=O)c2ccc(C#N)cc2)CC1,.,i,94,i,0
Cc1ccc(C(=O)/C=C/c2ccc(-c3ccccc3[N+](=O)[O-])o2)cc1,.,.,118,i,0
CC(C)n1c(-c2ccccc2F)n[nH]c1=S,.,i,83,i,85*
C[C@H](CO)N1C[C@H](C)[C@@H](CN(C)C(=O)Nc2ccccc2)Oc2ccc(NS(=O)(=O)c3cccs3)cc2C1=O,0,.,.,.,.
CCN(CC)Cc1c(O)ccc2c([N+](=O)[O-])c(C)n(-c3ccc(OC)cc3)c12,.,+,105,i,0
CCOC(=O)c1c(NC(=O)C(C)OC(=O)c2ccc(NC(=O)CC#N)cc2)sc2c1CCCC2 (stereo not given),0,+,98,i,2
C[C@H]1CN([C@@H](C)CO)S(=O)(=O)c2ccc(C3=CCCC3)cc2O[C@H]1CN(C)C(=O)C1CCCCC1,-1,.,.,.,.
CC(C)(C)NS(=O)(=O)c1ccc(CCC(=O)Nc2ccc3c(c2)OCO3)cc1,.,+,95,i,1
O=C1CN(S(=O)(=O)c2cccc(F)c2)C[C@H]2[C@H](c3ccc(C4=CCCC4)cc3)[C@@H](CO)N12,0,.,.,.,.
CCCC(=O)Nc1ccc2nc(C)n(Cc3ccccc3Cl)c(=O)c2c1,0,i,94,.,.
CCC(=O)N1C[C@@H](C)[C@@H](OC)CN(C)C(=O)c2cc(NC(=O)Nc3ccccc3)ccc2OC[C@@H]1C,0,.,.,.,.
O=C(C[C@H]1C[C@H]2c3cc(NC(=O)C4CCC4)ccc3O[C@H]2[C@@H](CO)O1)NC1CCCCC1,0,.,.,.,.
C[C@@H]1CCCCO[C@@H](CN(C)S(C)(=O)=O)[C@@H](C)CN([C@@H](C)CO)C(=O)c2cc(NS(=O)(=O)c3ccc(F)cc3)ccc2O1,-1,.,.,.,.
CC(Sc1nc2ccccc2c(=O)n1CC1CCCO1)C(=O)N(C)Cc1ccccc1 (stereo not given),0,i,98,.,.
N#C/C(=C\Nc1ccc2cn[nH]c2c1)c1nc(-c2ccccc2)cs1,0,i,182,.,.
O=C(NC1CCC1)[C@@H]1[C@@H](CO)[C@@H]2Cn3c(ccc(-c4ccccc4F)c3=O)[C@@H]2N1Cc1ccncc1,0,.,.,.,.
O=C(NCCCN1CCCC1)C1CCC(=O)N1C1CCCCC1 (stereo not given),.,i,100,.,.
CC(C)NC(=O)N(C)C[C@@H]1Oc2ccc(NS(=O)(=O)c3ccccc3)cc2CC(=O)N([C@@H](C)CO)C[C@H]1C,0,.,.,.,.
COc1ccc(Cn2nnnc2C(c2cccnc2)N2CCN(c3ccc(O)cc3)CC2)cc1 (stereo not given),.,i,98,i,5
Cc1nc(NCCO)c(C#N)c2c1COC(C)(C)C2,.,+,99,i,1
